Six compounds from ChEMBL document CHEMBL3407394, “Synthesis and in vitro anticancer activity evaluation of novel bioreversible phosphate inositol derivatives” (Eur J Med Chem, 2015) can be followed below.

Series [1] is described as follows: Cytotoxicity against human MCF10A cells assessed as growth inhibition at 10 ug/ml after 72 hrs by MTT assay. The class given is cell-based, MCF-10A. As to conditions: read-out: GI. In outline:
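MCF10A cells in DMEM/F12 plus 5% horse serum, about 1000 per well, were incubated 12 h, then treated at one final well concentration diluted in DMEM (0.5% DMSO) for 72 h, 37 °C, 5% CO2. Viability was by MTT: 4 h in fresh medium, formazan dissolved in DMSO, absorbance at 570 nm, normalized to vehicle controls. Cisplatin in 1% NaCl, pH 7, was the positive control.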
In general terms: Tetrazolium assays rely on reduction of a dye to a coloured formazan, in cell work by metabolically active cells.

Series [2] can be described thus: Cytotoxicity against human MCF10A cells assessed as growth inhibition after 72 hrs by MTT assay. The class given is cell-based. As to conditions: MCF-10A. In outline:
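MCF10A non-cancerous cells were maintained in DMEM/F12 with 5% horse serum. About 1000 cells/well were seeded and attached for 12 h, then dosed over a dilution series (DMSO vehicle, final 0.5%) for 72 h at 37 °C, 5% CO2. MTT in fresh medium ran 4 h, formazan was dissolved in DMSO and OD570 measured. Viability was relative to vehicle-treated cells, and IC50 came from linear regression of concentration-response curves.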

For series [3], the system named is HeLa. Briefly: Cytotoxicity against human HeLa cells assessed as growth inhibition at 10 ug/ml after 72 hrs by MTT assay. In kind it is functional. As to conditions: read-out: GI. In short, it runs like this: (§1)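 Single-concentration screen in A549, HeLa or MDA-MB-231 cells cultured in DMEM, 10% FBS, 1% penicillin/streptomycin. About 1000 cells/well were preincubated 12 h, and compound diluted in DMEM to the final well concentration (0.5% DMSO) for 72 h at 37 °C, 5% CO2. Readout was MTT 4 h, DMSO-solubilized formazan, OD570, with inhibition relative to DMSO vehicle. Cisplatin in 1% NaCl (pH 7) served as positive control.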

Series [4] has as its system MDA-MB-231. Briefly: Cytotoxicity against human MDA-MB-231 cells assessed as growth inhibition after 72 hrs by MTT assay. The class given is functional, cell-based. Conditions: MDA-MB-231, 72 h. In short, it runs like this: (§2)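 A549, HeLa and MDA-MB-231 cells were grown in DMEM with 10% FBS and 1% penicillin/streptomycin. About 1000 cells/well were seeded and left 12 h, then exposed to a dilution series in DMSO (final 0.5% DMSO) for 72 h at 37 °C, 5% CO2. MTT in fresh medium was added for 4 h, formazan dissolved in DMSO, and OD570 read. Viability was normalized to vehicle, and IC50 taken by linear regression of concentration-response curves.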

Series [5] concerns MDA-MB-231. Briefly: Cytotoxicity against human MDA-MB-231 cells assessed as growth inhibition at 10 ug/ml after 72 hrs by MTT assay. The class given is functional. Conditions: MDA-MB-231, 72 h, read-out: GI. In outline: as §1
Series [6] has as its system HeLa. Briefly: Cytotoxicity against human HeLa cells assessed as growth inhibition after 72 hrs by MTT assay. In kind it is functional, cell-based. In short, it runs like this: as §2
In series [7] the test system is A549. Briefly: Cytotoxicity against human A549 cells assessed as growth inhibition at 10 ug/ml after 72 hrs by MTT assay. The class given is functional. As to conditions: A549, 72 h, read-out: GI. In short, it runs like this:
as §1

Series [8] has as its system A549. The experiment in a line: Cytotoxicity against human A549 cells assessed as growth inhibition after 72 hrs by MTT assay. In kind it is functional, cell-based. Conditions: A549, 72 h. In outline:
as §2

As for `CC(=O)Oc1ccc(COP(=O)(OCc2ccc(OC(C)=O)cc2)OC2C3OC4OC(C3OCc3ccccc3)C(OCc3ccccc3)C2O4)cc1` (stereo not drawn), the inhibition at 72 h, 10 ug/ml in series [1] amounted to 20.1%. Further, the IC50 – broadly, the concentration that inhibits the measured activity by half – in series [2] amounted to 45.4 µM; with MDA-MB-231 [4] it was 2770 nM; in the series on HeLa [6], 1260 nM; in the series on A549 [8] it was 6.75 µM. In addition, the inhibition of growth at 10 µg/mL was determined as 100% in the series on HeLa [3], 95.8% in the series with MDA-MB-231 [5] and 88.9% with A549 [7].
In the case of `CC(=O)Oc1ccc(COP(=O)(OCc2ccc(OC(C)=O)cc2)OC2C3OCOC(C3OCc3ccccc3)C(OCc3ccccc3)C2OP(=O)(OCc2ccc(OC(C)=O)cc2)OCc2ccc(OC(C)=O)cc2)cc1` (stereo not drawn), in series [1], the inhibition at 72 h, 10 ug/ml amounted to 90.4%. In addition, the IC50 in series [2] was 0.85 µM; in the series on MDA-MB-231 [4], 430 nM; in the series with HeLa [6], 620 nM; in the series with A549 [8] it was 2.01 µM. Moreover, the inhibition of growth at 10 µg/mL was 100% in the series with HeLa [3], 86.8% in the series with MDA-MB-231 [5] and 92.1% in the series on A549 [7].
As for `CC(=O)Oc1ccc(COP(=O)(OCc2ccc(OC(C)=O)cc2)OC2C(OCc3ccccc3)C3OCOC(C3OCc3ccccc3)C2OCc2ccccc2)cc1` (stereo not drawn), the inhibition at 72 h, 10 ug/ml in series [1] turned out to be 48.9%. For the same compound, the half-maximal inhibitory concentration (IC50) in series [2] was 18.9 µM; in the series on MDA-MB-231 [4], 1580 nM; in the series with HeLa [6], 1520 nM; in the series on A549 [8], 8.15 µM. The inhibition of growth at 10 µg/mL was found to be 98.1% with HeLa [3], 12.4% with MDA-MB-231 [5] and 75.4% with A549 [7].
Regarding `CC(=O)Oc1ccc(COP(=O)(OCc2ccc(OC(C)=O)cc2)OC2C3OC4OC(C3OCc3ccccc3)C(O[Si](C)(C)C(C)(C)C)C2O4)cc1` (stereo not drawn), the inhibition at 72 h, 10 ug/ml in series [1] turned out to be 100%. In addition, the IC50 in series [2] turned out to be 38.1 µM; in the series on MDA-MB-231 [4], 2350 nM; with HeLa [6], 1350 nM; in the series with A549 [8] it was 9.51 µM. The inhibition of growth at 10 µg/mL was determined as 100% with HeLa [3], 84.3% in the series on MDA-MB-231 [5] and 100% in the series on A549 [7].
As for `CC(=O)Oc1ccc(COP(=O)(OCc2ccc(OC(C)=O)cc2)O[C@H]2[C@@H]3OC(C)(C)O[C@H]3[C@H](OP(=O)(OCc3ccc(OC(C)=O)cc3)OCc3ccc(OC(C)=O)cc3)[C@H]3OC(C)(C)O[C@H]32)cc1`, the inhibition at 72 h, 10 ug/ml in series [1] was -10.7%. The half-maximal inhibitory concentration (IC50) in series [2] stood at 25.1 µM; with MDA-MB-231 [4], 830 nM; with HeLa [6] it was 620 nM; in the series with A549 [8], 2.34 µM. Besides, the values for the inhibition of growth at 10 µg/mL in the series on HeLa [3], with MDA-MB-231 [5] and in the series on A549 [7] were 100%, 91.8% and 90.1%, respectively.
Take `CC(=O)Oc1ccc(COP(=O)(OCc2ccc(OC(C)=O)cc2)OC2C3OC4OC(C3OCc3ccccc3)C(OP(=O)(OCc3ccc(OC(C)=O)cc3)OCc3ccc(OC(C)=O)cc3)C2O4)cc1` (stereo not drawn): the inhibition at 72 h, 10 ug/ml in series [1] was determined as 38.8%. Further, the IC50 in series [2] is greater than 50 µM; with MDA-MB-231 [4], 1530 nM; in the series with HeLa [6], 760 nM; in the series on A549 [8] it was 1.37 µM. Besides, the inhibition of growth at 10 µg/mL in the series with HeLa [3] was determined as 100%; in the series with MDA-MB-231 [5], 99.7%; in the series on A549 [7], 98.5%.
